Active and inactive are the calls of the source. The calls are words filed in the database; no cut-off is given here.
How the values were obtained:
[1] = Cytotoxicity against human WM266.4 cells after 72 hrs by ATPlite assay; assay type: functional, cell-based; details: WM 266-4, 72 h
Procedure, shortened: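 WM-266-4 metastatic melanoma cells grown in DMEM with 10% fetal calf serum, 2 mM L-glutamine, fungizone and penicillin–streptomycin at 37 °C, 5% CO2. Seeded at 3 × 10⁴ cells/ml, left 24 h, then exposed to increasing compound concentrations for 72 h. Viability read as ATP level (ATPlite). IC50 from nonlinear sigmoidal fit with variable Hill slope; mean of two independent experiments.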

[2] = Inhibition of peptide-glutamyl-peptide-hydrolyzing activity of 20S proteasome in human DLD1 cells transfected with 4Ub-Luc gene using Z-Leu-Leu-Glu-AMC as substrate after 6 hrs by spectrofluorometric analysis; assay type: cell-based; details: dld-1
Procedure, shortened: (§1)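 DLD-1 4Ub-Luc cells seeded at 10⁴ cells/well, exposed to compound or solvent for 6 h, then 30 min in reaction buffer (30 mM Tris–HCl pH 7.5, 1 mM ATP). Chymotrypsin-like and PGPH activities read with specific fluorogenic substrates.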

[3] = system: DLD-1; assay: Inhibition of 20S proteasome activity in human DLD1 cells transfected with 4Ub-Luc gene assessed as bioluminescence induction factor at 10 uM after 8 hrs by luciferase reporter gene assay relative to epoxomicin; assay type: cell-based
Procedure, shortened: (§2)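 Stably transfected DLD-1 cells expressing 4Ub-Luc reporter, cultured in MEM with 5% heat-inactivated serum. Seeded at 10⁴ cells/well and treated with compound or solvent for 8 h. Luciferase activity in lysates read by luminometer. Induction factor = signal of treated over untreated cells, normalised to epoxomicin at 10^-7 M run in parallel (set to 100). IF ≥10 counted active.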

[4] = system: DLD-1; assay: Inhibition of 20S proteasome in human DLD1 cells transfected with 4Ub-Luc gene assessed as bioluminescence induction factor at 5 uM after 8 hrs by luciferase reporter gene assay relative to epoxomicin; assay type: cell-based; procedure, shortened: as §2
[5] = system: DLD-1; assay: Inhibition of 20S proteasome in human DLD1 cells transfected with 4Ub-Luc gene assessed as bioluminescence induction factor at 1 uM after 8 hrs by luciferase reporter gene assay relative to epoxomicin; assay type: cell-based; procedure, shortened: as §2
[6] = Inhibition of chymotrypsin-like activity of 20S proteasome in human DLD1 cells transfected with 4Ub-Luc gene using Succinyl-Leu-Leu-Val-Tyr-AMC as substrate after 6 hrs by spectrofluorometric analysis; assay type: cell-based; details: dld-1; procedure, shortened: as §1
[7] = system: DLD-1; assay: Inhibition of 20S proteasome in human DLD1 cells transfected with 4Ub-Luc gene assessed as bioluminescence induction factor at 0.5 uM after 8 hrs by luciferase reporter gene assay relative to epoxomicin; assay type: cell-based; procedure, shortened: as §2
[8] = system: DLD-1; assay: Inhibition of chymotrypsin-like activity of 20S proteasome in human DLD1 cells transfected with 4Ub-Luc gene using Succinyl-Leu-Leu-Val-Tyr-AMC as substrate at 20 uM after 6 hrs by spectrofluorometric analysis; assay type: cell-based
Procedure, shortened: (§3)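 Stably transfected DLD-1 4Ub-Luc cells seeded at 10⁴ cells/well, exposed to compound or solvent for 6 h, then incubated a further 30 min in reaction buffer (30 mM Tris–HCl pH 7.5, 1 mM ATP) with an activity-specific fluorogenic substrate; cellular proteasome activity read by fluorescence. Cells grown in MEM with 5% heat-inactivated serum.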

[9] = system: DLD-1; assay: Inhibition of peptide-glutamyl-peptide-hydrolyzing activity of 20S proteasome in human DLD1 cells transfected with 4Ub-Luc gene using Z-Leu-Leu-Glu-AMC as substrate at 40 uM after 6 hrs by spectrofluorometric analysis; assay type: cell-based; procedure, shortened: as §3
[10] = system: DLD-1; assay: Inhibition of 20S proteasome in human DLD1 cells transfected with 4Ub-Luc gene assessed as bioluminescence induction factor at 0.1 uM after 8 hrs by luciferase reporter gene assay relative to epoxomicin; assay type: cell-based; procedure, shortened: as §2

Structure (SMILES)	IC50 [1] [µM]	IC50 [2] [µM]	fold change (FC) [3]	fold change (FC) [4]	fold change (FC) [5]	IC50 [6] [µM]	fold change (FC) [7]	inhibition [8]	inhibition [9]	fold change (FC) [10]
C=C(C(=O)[C@H](OC(=O)CCl)[C@@H](C)[C@H]1[C@@H](OC(C)=O)C[C@@]2(C)[C@@H]3CC[C@H]4[C@H](C)C(=O)C=C[C@@]45C[C@@]35CC[C@]12C)[C@@H](C)COC(C)=O	0.66	100	5	21	64	50	23	–	–	–
C=C(C(=O)[C@H](OC(C)=O)[C@@H](C)[C@H]1[C@@H](OC(C)=O)C[C@@]2(C)[C@@H]3CC[C@H]4[C@H](C)C(=O)C=C[C@@]45C[C@@]35CC[C@]12C)[C@@H](C)COC(=O)Nc1ccccc1	0.19	> 1000	–	60	42	> 1000	6.4	–	–	–
C[C@]12C(=O)C=CCC1=CC[C@@H]1[C@@H]2CC[C@]2(O)C(=O)O[C@@]3(C)[C@H]4C[C@]5(C)[C@@H](CO[C@@]16O[C@@]32[C@H]5C6=O)C(=O)O4	–	–	–	19	–	–	–	Active	Active	–
CC[C@H](C)[C@H](NC(=O)[C@H]([C@@H](C)CC)N(C)C(C)=O)C(=O)N[C@H](C(=O)N[C@@H](CC(C)C)C(=O)[C@@]1(C)CO1)[C@@H](C)O [EPOXOMYCIN]	0.0048	0.06	–	–	112	0.006	–	–	–	100
C=C(C(=O)[C@H](O)[C@@H](C)[C@H]1[C@@H](OC(C)=O)C[C@@]2(C)[C@@H]3CC[C@H]4[C@H](C)C(=O)C=C[C@@]45C[C@@]35CC[C@]12C)[C@@H](C)CO	1.6	51	2.9	28	45	42	1.4	–	–	–
CC(C)C[C@H](NC(=O)[C@H](Cc1ccccc1)NC(=O)c1cnccn1)B(O)O [BORTEZOMIB]	0.035	0.0009	–	–	117	0.0002	–	–	–	133
CC(=O)N[C@@H](CSC(=O)[C@]1([C@@H](O)C(C)C)NC(=O)[C@H](C)[C@@H]1O)C(=O)O [LACTACYSTIN]	–	0.3	93	106	72	0.07	–	–	–	6.2
C=C(C(=O)[C@H](O)[C@@H](C)[C@H]1[C@@H](OC(C)=O)C[C@@]2(C)[C@@H]3CC[C@H]4[C@H](C)C(=O)C=C[C@@]45C[C@@]35CC[C@]12C)[C@@H](C)COC(=O)N1CCN(C)CC1	0.46	32	–	–	–	39	–	–	–	–
C=C(C(=O)[C@H](OC(C)=O)[C@@H](C)[C@H]1[C@@H](OC(C)=O)C[C@@]2(C)[C@@H]3CC[C@H]4[C@H](C)C(=O)C=C[C@@]45C[C@@]35CC[C@]12C)[C@@H](C)COC(=O)N1CCN(C)CC1	0.5	16	1	4.2	68	13	8	–	–	–
C=C(C(=O)[C@H](OC(C)=O)[C@@H](C)[C@H]1[C@@H](OC(C)=O)C[C@@]2(C)[C@@H]3CC[C@H]4[C@H](C)C(=O)C=C[C@@]45C[C@@]35CC[C@]12C)[C@@H](C)COC(C)=O	1.5	43	–	48	11	35	1.1	–	–	–
C=C(C(=O)[C@H](OC(C)=O)[C@@H](C)[C@H]1[C@@H](OC(C)=O)C[C@@]2(C)[C@@H]3CC[C@H]4[C@H](C)C(=O)C=C[C@@]45C[C@@]35CC[C@]12C)[C@@H](C)CO [NEOBOUTOMELLERONE]	2.8	23	4.4	37	48	16	2.1	–	–	–
C=C(C(=O)[C@H](O)[C@@H](C)[C@H]1[C@@H](OC(C)=O)C[C@@]2(C)[C@@H]3CC[C@H]4[C@H](C)C(=O)C=C[C@@]45C[C@@]35CC[C@]12C)[C@@H](C)COC(C)=O	0.99	45	6	29	26	31	1.7	–	–	–
C=C(C(=O)[C@H](OC(=O)CNC(=O)OC(C)(C)C)[C@@H](C)[C@H]1[C@@H](OC(C)=O)C[C@@]2(C)[C@@H]3CC[C@H]4[C@H](C)C(=O)C=C[C@@]45C[C@@]35CC[C@]12C)[C@@H](C)COC(C)=O	1	23	1.6	3.4	69	17	76	–	–	–
C=CCOC[C@H](C)C(=C)C(=O)[C@H](O)[C@@H](C)[C@H]1[C@@H](OC(C)=O)C[C@@]2(C)[C@@H]3CC[C@H]4[C@H](C)C(=O)C=C[C@@]45C[C@@]35CC[C@]12C	0.78	–	1.5	13	49	–	3.7	–	–	–
C=C(C(=O)[C@H](OC(C)=O)[C@@H](C)[C@H]1[C@@H](OC(C)=O)C[C@@]2(C)[C@@H]3CC[C@H]4[C@H](C)C(=O)C=C[C@@]45C[C@@]35CC[C@]12C)[C@@H](C)COC(=O)Nc1ccc(N(C)C)cc1	0.96	> 1000	60	63	51	> 1000	19	–	–	–
C=C(C(=O)[C@H](OC(C)=O)[C@@H](C)[C@H]1[C@@H](OC(C)=O)C[C@@]2(C)[C@@H]3CC[C@H]4[C@H](C)C(=O)C=C[C@@]45C[C@@]35CC[C@]12C)[C@@H](C)COC(=O)CN(C)C	0.61	52	2.7	11	50	31	66	–	–	–
C=C(C(=O)[C@H](O)[C@@H](C)[C@H]1[C@@H](OC(C)=O)C[C@@]2(C)[C@@H]3CC[C@H]4[C@H](C)C(=O)C=C[C@@]45C[C@@]35CC[C@]12C)[C@@H](C)COC(=O)Nc1ccc(N(C)C)cc1	0.82	> 1000	34	47	51	> 1000	11	–	–	–

— ChEMBL document CHEMBL1938254, “Semisynthetic neoboutomellerone derivatives as ubiquitin-proteasome pathway inhibitors” (Bioorg Med Chem, 2012)
